Results published in PubChem BioAssay AID1525 (The Scripps Research Institute Molecular Screening Center, 2009).
This is one part of the list. Unmarked numbers belong to inactive results. Active and inactive are the calls of the source.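 How the source made its calls: active means mean activation over replicates above a set limit taken from the earlier TRPN1 channel primary screen (cut at about 19% in these data); inactive means the rest.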

System: TRPN1 (NOMPC) [Danio rerio]
Test: zebrafish TRPN1 channel agonists, counter-screen for TRPML3 agonist project, cell-based, HEK293 TRPN1-YFP, Fluo-8 calcium (AID 1525)
Conditions: Fluo-8 calcium fluorescence, at 3 µM, hits give high values, scaled: carbachol wells 100%, DMSO wells 0%
Method in brief: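 Assay system: zebrafish TRPN1-YFP HEK293 cells; timing: Fluo-8 loading 1 h at 37 °C, then 30 min room temperature; measured by: kinetic Fluo-8 calcium fluorescence, 125 s total read; benchmarks: high carbachol 87 µM, low 0.3% DMSO; doses: single 3 µM dose; replicates: triplicate wells per compound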

Structure (SMILES) | activation
CC1=CC(C)(C)N(C(=O)CSc2nnc(-c3ccccc3)o2)c2ccc(C)cc21 | 0.12%
COc1ccc(Cl)cc1N(CC(=O)N1CCCCC1)S(C)(=O)=O | 2.78%
C=C(C)Cn1c(C)cc(C)c(S(=O)(=O)c2ccccc2C)c1=O | -3.19%
COc1cc(/C=C(\C#N)c2nc3c(s2)CC(C)CC3)ccc1O (stereo not drawn) | 14%
O=C(CC(O)(C(F)(F)F)C(F)(F)F)Nc1ccc(Cl)c(Cl)c1 | 21.3% (active)
COc1ccccc1N(CC(=O)N1CCCCC1)S(=O)(=O)c1ccccc1 | 1.91%
CCOC(=O)C1=C(NC(=S)NC(=O)c2ccccc2)c2ccccc2CC1(C)C | 15.5%
COc1ccc(S(=O)(=O)N2CCCC2)c(C)c1C | 0.75%
CCN(CC)S(=O)(=O)c1ccc2c3c(cccc13)C(=O)S2 | -0.76%
c1ccc2c(C[n+]3csc4ccccc43)cccc2c1 | -0.03%
COc1ccc(N(CCC#N)S(=O)(=O)c2ccc(Cl)cc2)cc1 | 0.61%
O=S(=O)(Nc1ccccc1N1CCOCC1)c1ccc(Cl)s1 | 0.07%
CC1(C)CCCC2=C1CC1C(=O)N(c3ccccc3)C(=O)C1C2 (stereo not drawn) | -0.48%
CC1CCCC(C)N1C(=O)CN1CCN(c2nc(-c3ccc(F)cc3)cs2)CC1 (stereo not drawn) | 4.68%
CCOc1ccc(S(=O)(=O)N2CCCCCC2)c2ccccc12 | -0.72%
CCN(CC)C(=O)CC1(c2ccccc2OC)CCOC(C(C)C)C1 (stereo not drawn) | -1.47%
COc1ccc(-c2noc(CN(C)S(=O)(=O)c3ccc(C)cc3)n2)cc1 | 5.96%
Cc1cccc(C)c1N1CCN(S(=O)(=O)N2CCCCC2)CC1 | 28.3% (active)
